This is an account of results in ChEMBL document CHEMBL4382218, “Design, synthesis and antifungal evaluation of borrelidin derivatives” (Bioorg Med Chem, 2018).

Converted amounts (≈) assume the structure as drawn. The source made the active and inactive calls. The rule behind the calls is not given here.

Data set [1] concerns Candida albicans. Kind of data set: Antifungal activity against Candida albicans ATCC MYA-2876 at 100 ug/ml after 48 hrs by micro broth dilution method. The data set is classed as functional, organism-based. In a few lines: (§1)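 Broth microdilution in RPMI-1640 (NaHCO3, MOPS, pH 7.0). Compounds are dissolved in DMSO and serially diluted 2-fold to eight concentrations, with stocks of […]. Fungal inocula are 2 × 10³ cfu/mL. Plates are incubated 48 h at 28 °C. The MIC is the lowest concentration with no turbidity, and the highest concentration tested is 100 μg/mL.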

Data set [2] in a line: Selectivity index, ratio of IC50 for HEK293T cells to MIC for Candida albicans ATCC MYA-2876. The data set is classed as toxicity. The following applies: human, read-out: Selectivity Index.
Data set [3] can be described thus: Selectivity index, ratio of IC50 for HEK293T cells to MIC for Candida parapsilosis ATCC 22019. The data set is classed as toxicity. The following applies: human, read-out: Selectivity Index.
Data set [4] can be described thus: Selectivity index, ratio of IC50 for HEK293T cells to MIC for Aspergillus fumigatus CCTCC AF 93048. The following applies: human, read-out: Selectivity Index. In kind it is toxicity.
Data set [5] concerns Aspergillus fumigatus. As to the kind of experiment: Antifungal activity against Aspergillus fumigatus CCTCC AF 93048 after 48 hrs by micro broth dilution method. The data set is classed as functional. The following applies: CCTCC AF 93048, 48 h. An outline of the steps: as §1
Data set [6] relates to HEK-293T. As to the kind of experiment: Cytotoxicity against HEK293T cells assessed as growth inhibition after 48 hrs by MTT assay. The data set is classed as cell-based. The following applies: Homo sapiens. In a few lines: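 293T cells are grown in DMEM with 10% FBS, L-glutamine and penicillin/streptomycin at 37 °C in 5% CO₂. Cells are seeded at 7 × 10³ per well and exposed to six concentrations (0.33-100.0 μM) for 48 h. MTT is then added for 4 h, formazan is dissolved in DMSO and read at 570 nm. IC50 comes from non-linear regression, n = 3 independent experiments.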

Data set [7] deals with Candida parapsilosis. Kind of data set: Antifungal activity against Candida parapsilosis ATCC 22019 at 100 ug/ml after 48 hrs by micro broth dilution method. In kind it is functional, organism-based. An outline of the steps:
as §1

For data set [8], the system named is Candida parapsilosis. Kind of data set: Antifungal activity against Candida parapsilosis ATCC 22019 after 48 hrs by micro broth dilution method. The following applies: Lodderomyces parapsilosis, ATCC 22019, 48 h. The data set is classed as functional. An outline of the steps:
as §1

Data set [9] has as its system Candida albicans. Kind of data set: Antifungal activity against Candida albicans ATCC MYA-2876 after 48 hrs by micro broth dilution method. The data set is classed as functional. The following applies: ATCC MYA-2876, 48 h. An outline of the steps:
as §1

For data set [10], the system named is Aspergillus fumigatus. Kind of data set: Antifungal activity against Aspergillus fumigatus CCTCC AF 93048 at 100 ug/ml after 48 hrs by micro broth dilution method. The data set is classed as functional, organism-based. An outline of the steps: as §1

For `C[C@@H]1C[C@H](C)C[C@H](C)[C@@H](O)CC(=O)O[C@H]([C@@H]2CCC[C@H]2C(=O)OCCN2CCN(CC3CCCCC3)CC2)C/C=C/C=C(/C#N)[C@H](O)[C@@H](C)C1`, the result in data set [1] and in data set [7] was inactive. Moreover, the figures for the selectivity ratio in [2], in data set [3] and in data set [4] were under 0.23, under 0.23 and 0.92, respectively. Moreover, the minimal inhibitory concentration (MIC) in data set [5] came to 25 µg/mL (≈ 35.8 µM). For the same compound, in data set [6], the IC50 was 23 µg/mL (≈ 33 µM).

`C[C@@H]1C[C@H](C)C[C@H](C)[C@@H](O)CC(=O)O[C@H]([C@@H]2CCC[C@H]2C(=O)OCCN2CCCCC2)C/C=C/C=C(/C#N)[C@H](O)[C@@H](C)C1`: the MIC in [8] came out at 100 µg/mL (≈ 166 µM); in [9] it was 100 µg/mL (≈ 166 µM); in [5], 50 µg/mL (≈ 83.2 µM). Also, the selectivity ratio was 0.28 in data set [2], 0.28 in [3] and 0.55 in [4]. The IC50 in data set [6] stood at 27.6 µg/mL (≈ 46 µM).

For the compound `C[C@@H]1C[C@H](C)C[C@H](C)[C@@H](O)CC(=O)O[C@H]([C@@H]2CCC[C@H]2C(=O)OCCN(C)C)C/C=C/C=C(/C#N)[C@H](O)[C@@H](C)C1`, in [10], the outcome was inactive. Further, the MIC in data set [8] and in data set [9] was 100 µg/mL (≈ 178 µM) throughout. Also, the values for the selectivity ratio in data set [2], in data set [3] and in data set [4] were 0.39, 0.39 and under 0.39, respectively. Moreover, the IC50 in data set [6] was determined as 39.2 µg/mL (≈ 70 µM).

Take `C[C@@H]1C[C@H](C)C[C@H](C)[C@@H](O)CC(=O)O[C@H]([C@@H]2CCC[C@H]2C(=O)OCCn2ccnc2)C/C=C/C=C(/C#N)[C@H](O)[C@@H](C)C1`: the results for the selectivity ratio in data set [2], in data set [3] and in [4] were under 0.18, under 0.18 and 0.72, respectively. This compound also returned an MIC in data set [5] of 25 µg/mL (≈ 42.8 µM). Also, in [6], the IC50 was 18.1 µg/mL (≈ 31 µM).

Take `C=CCN1CCN(CCOC(=O)[C@@H]2CCC[C@H]2[C@@H]2C/C=C/C=C(/C#N)[C@H](O)[C@@H](C)C[C@H](C)C[C@H](C)C[C@H](C)[C@@H](O)CC(=O)O2)CC1`: the result in data set [1] and in data set [7] was inactive. In addition, the selectivity ratio was under 0.22 in data set [2], under 0.22 in [3] and 1.76 in [4]. In data set [5], the MIC is 12.5 µg/mL (≈ 19.5 µM). Moreover, the IC50 in data set [6] was determined as 22 µg/mL (≈ 34.3 µM).

Regarding `C[C@@H]1C[C@H](C)C[C@H](C)[C@@H](O)CC(=O)O[C@H]([C@@H]2CCC[C@H]2C(=O)OCCN2CCN(CCC3OCCO3)CC2)C/C=C/C=C(/C#N)[C@H](O)[C@@H](C)C1`, the outcome in [1] and in data set [7] was inactive. Moreover, the values for the selectivity ratio in [2], in [3] and in data set [4] were under 0.7, under 0.7 and over 5.61, respectively. In data set [5], this compound showed a minimum inhibitory concentration (MIC) of 12.5 µg/mL (≈ 17.8 µM). For the same compound, the IC50 in [6] was over 70.1 µg/mL.

As to `C[C@@H]1[C@H](O)[C@@H](C)/C=C/C=C/C=C/C=C/C=C/C=C/C=C/[C@H](O[C@@H]2O[C@H](C)[C@@H](O)[C@H](N)[C@@H]2O)C[C@@H]2O[C@](O)(C[C@@H](O)C[C@@H](O)[C@H](O)CC[C@@H](O)C[C@@H](O)CC(=O)O[C@H]1C)C[C@H](O)[C@H]2C(=O)O` [AMPHOTERICIN B], the figures for the MIC in data set [8], in data set [9] and in data set [5] were 1 µg/mL (≈ 1.08 µM), 2 µg/mL (≈ 2.16 µM) and 2 µg/mL (≈ 2.16 µM), respectively.

In the case of `C[C@@H]1C[C@H](C)C[C@H](C)[C@@H](O)CC(=O)O[C@H]([C@@H]2CCC[C@H]2C(=O)O)C/C=C/C=C(/C(N)=O)[C@H](O)[C@@H](C)C1`, the result in data set [1], in [10] and in data set [7] was inactive. Moreover, the MIC in [8], in data set [9] and in data set [5] was over 100 µg/mL each time.

On to `C[C@@H]1C[C@H](C)C[C@H](C)[C@@H](O)CC(=O)O[C@H]([C@@H]2CCC[C@H]2C(=O)O)C/C=C/C=C(/C#N)[C@H](O)[C@@H](C)C1` [BORRELIDIN], for which the result in [1] and in data set [10] was inactive. This compound displayed an MIC in data set [8] of 50 µg/mL (≈ 102 µM). In addition, the selectivity ratio in data set [2] is under 0.14; in data set [3], 0.28; in [4], under 0.14. Further, the IC50 in data set [6] was 14 µg/mL (≈ 28.5 µM).

Consider `C[C@@H]1C[C@H](C)C[C@H](C)[C@@H](O)CC(=O)O[C@H]([C@@H]2CCC[C@H]2C(=O)OCCN2CCN(CC3CC3)CC2)C/C=C/C=C(/C#N)[C@H](O)[C@@H](C)C1`, for which the result in data set [1] and in data set [7] was inactive. Besides, the results for the selectivity ratio in data set [2], in data set [3] and in data set [4] were under 0.17, under 0.17 and 0.34, respectively. Further, in [5], the minimum inhibitory concentration (MIC) came to 50 µg/mL (≈ 76.2 µM). Besides, the IC50 in [6] was 17 µg/mL (≈ 26 µM).

For `C[C@@H]1C[C@H](C)C[C@H](C)[C@@H](O)CC(=O)O[C@H]([C@@H]2CCC[C@H]2C(=O)N2CCCCC2)C/C=C/C=C(/C#N)[C@H](O)[C@@H](C)C1`, the result in data set [1], in data set [10] and in data set [7] was inactive.

Regarding `C[C@@H]1C[C@H](C)C[C@H](C)[C@@H](O)CC(=O)O[C@H]([C@@H]2CCC[C@H]2C(=O)N2CCCC2)C/C=C/C=C(/C#N)[C@H](O)[C@@H](C)C1`, the result in data set [1], in [10] and in [7] was inactive.

In the case of `C[C@@H]1C[C@H](C)C[C@H](C)[C@@H](O)CC(=O)O[C@H]([C@@H]2CCC[C@H]2C(=O)NCc2ccccc2)C/C=C/C=C(/C#N)[C@H](O)[C@@H](C)C1`, the outcome in data set [1], in data set [10] and in [7] was inactive.

Consider `COc1ccc(CCNC(=O)[C@@H]2CCC[C@H]2[C@@H]2C/C=C/C=C(/C#N)[C@H](O)[C@@H](C)C[C@H](C)C[C@H](C)C[C@H](C)[C@@H](O)CC(=O)O2)cc1`, for which the result in data set [1], in [10] and in data set [7] was inactive.

In the case of `C[C@@H]1C[C@H](C)C[C@H](C)[C@@H](O)CC(=O)O[C@H]([C@@H]2CCC[C@H]2C(=O)OCCN2CCOCC2)C/C=C/C=C(/C#N)[C@H](O)[C@@H](C)C1`, the result in [10] was inactive. Further, the minimal inhibitory concentration (MIC) in [8] and in data set [9] was 100 µg/mL (≈ 166 µM) each time. Further, the selectivity ratio in data set [2] was 0.28; in data set [3] it was 0.28; in data set [4] it was under 0.28. Besides, the IC50 in data set [6] came out at 28 µg/mL (≈ 46.5 µM).

Regarding `C[C@@H]1C[C@H](C)C[C@H](C)[C@@H](O)CC(=O)O[C@H]([C@@H]2CCC[C@H]2C(=O)OCCN2CCN(Cc3ccc4ccccc4c3)CC2)C/C=C/C=C(/C#N)[C@H](O)[C@@H](C)C1`, the result in [1], in [10] and in data set [7] was inactive.

Regarding `C[C@@H]1C[C@H](C)C[C@H](C)[C@@H](O)CC(=O)O[C@H]([C@@H]2CCC[C@H]2C(=O)NCCc2ccccn2)C/C=C/C=C(/C#N)[C@H](O)[C@@H](C)C1`, the result in data set [1], in data set [10] and in [7] was inactive.
